Experimental data from paper PMC7113852 (Antiviral Research, 2018).
Read-outs that look alike come from different tables or passages of the source.

What was measured:
in vitro [1] = settings: human
[2] = system: RVFV (rRVFVΔNSs::Katushka); experiment: microbe, parasite or virus in culture; type: cell-based, Rift Valley fever virus
ZIKV FB-GWUH-2016 strain [3] = experiment: Viability and death of ZIKV-infected RPE cells; type: cell-based, Zika virus; settings: for SI (minimal selectivity index, CC50/EC50): ZIKV, RPE cells; for EC50: Zika virus, RPE
ZIKV FB-GWUH-2016 strain [4] = experiment: ZIKV titer from compound-treated RPE cells, plaque assay on Vero-E6 cells; type: cell-based, Zika virus; settings: ZIKV, RPE cells; for antiviral activity in repeat experiments: repeated CTG, CTxG and virus titration
Summary of the method: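 Medium for ZIKV infection: DMEM-F12 with 2% FBS, 2 mM L-glutamine, 0.25% sodium bicarbonate and 50 U/ml PenStrep, applied after 24 h growth of ~4 × 10^4 RPE cells/well. Test compound added in seven three-fold dilutions from 30 μM; infection at MOI 1. Media harvested at cytopathic effect (typically 24–72 hpi), serially diluted in PBS, plaque-titrated on Vero-E6 (PFU/ml). EC50 from variable-slope non-linear regression or Hill fit.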

EV1 [5] = experiment: microbe, parasite or virus in culture; type: cell-based, Echovirus 1
EV1 [6] = experiment: microbe, parasite or virus in culture; type: cell-based, Echovirus 1; settings: for EC50: read-out: EC50 other
HIV-1 = HIV-1 infection of TZM-bl cells, firefly luciferase under HIV-1 LTR promoter; type: cell-based, Human immunodeficiency virus 1
in vitro [7] = settings: human; remark: listed apart in the source
CHIKV-2SG-NanoLuc [8] = experiment: microbe, parasite or virus in culture; type: cell-based, Chikungunya virus; settings: for EC50: Chikungunya virus, RPE
CHIKV-2SG-NanoLuc [9] = experiment: microbe, parasite or virus in culture; type: cell-based, Chikungunya virus
[10] = system: FLUAV (influenza A/WSN/33(H1N1) virus); experiment: microbe, parasite or virus in culture; type: cell-based; settings: for EC50: Influenza A virus, H1N1|WSN, RPE
[11] = system: FLUAV (influenza A/WSN/33(H1N1) virus); experiment: microbe, parasite or virus in culture; type: cell-based
HSV-1 [12] = experiment: Viability and death of HSV-1-infected RPE cells; type: cell-based, Herpes simplex virus 1
HSV-1 [13] = experiment: HSV-1 titer from compound-treated RPE cells, plaque assay on Vero-E6 cells; type: cell-based, Herpes simplex virus 1; settings: HSV-1, RPE cells; repeated CTG, CTxG and virus titration
Summary of the method: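 RPE cells (~4 × 10^4/well) grown 24 h, then switched to DMEM-F12 with 0.2% BSA, 2 mM L-glutamine, 0.35% NaHCO3 and 1 μg/mL TPCK-trypsin. Three-fold dilutions of test compound (seven concentrations from 30 μM); HSV-1 infection at MOI 1. Supernatants collected at cytopathic effect (typically 24–72 hpi), serially diluted in PBS, plaqued on Vero-E6 under overlay, fixed; titers as PFU/ml.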

With `CNCCC(Oc1ccc(C(F)(F)F)cc1)c1ccccc1` (stereo not drawn) [Fluoxatine] the CC50 (in vitro [1]; CC50 CTG) was 4.02 µM and the CC50 (in vitro [1]; CC50 CTxG) was 7.33 µM.
For `C[C@H]1c2cccc(O)c2C(=O)C2=C(O)[C@]3(O)C(=O)C(C(N)=O)=C(O)[C@@H](N(C)C)[C@@H]3[C@@H](O)[C@@H]21` [doxycycline], the “screen hit against RVFV” value [2] was “identified”.
With `CC[C@@]1(O)C(=O)OCc2c1cc1n(c2=O)Cc2cc3c(CN(C)C)c(O)ccc3nc2-1` [topotecan] the “screen hit against RVFV” value [2] was “identified”.
With `CCN(CCO)CCCC(C)Nc1ccnc2cc(Cl)ccc12` (stereo not drawn) [Hydroxychloroquine] the “SI (minimal selectivity index, CC50/EC50)” value (ZIKV FB-GWUH-2016 strain [3]) was over 1, the EC50 (ZIKV FB-GWUH-2016 strain [3]; read-out: EC50 CTG) was 23 µM and the EC50 (ZIKV FB-GWUH-2016 strain [3]; read-out: EC50 CTxG) was 0.06 µM. For the same molecule, the “antiviral activity in repeat experiments” value (ZIKV FB-GWUH-2016 strain [4]) was “confirmed antiviral activity”, the CC50 (in vitro [1]; CC50 CTG) was over 30 µM and the CC50 (in vitro [1]; CC50 CTxG) was over 30 µM.
With `CN[C@H]1C(=O)N[C@@H]2Cc3ccc(cc3)Oc3cc4cc(c3O[C@@H]3O[C@H](C(=O)O)[C@@H](O)[C@H](O)[C@H]3NC(=O)CCCCCCCCC(C)C)Oc3ccc(cc3Cl)[C@@H](O)[C@@H]3NC(=O)[C@H](NC(=O)[C@@H]4NC(=O)[C@@H](NC2=O)c2cc(cc(O)c2Cl)Oc2cc1ccc2O)c1ccc(O)c(c1)-c1c(O[C@H]2O[C@H](CO)[C@@H](O)[C@H](O)[C@@H]2O)cc(O)cc1[C@@H](C(=O)NCCCN(C)C)NC3=O` [Dalbavancin] the EC50 (EV1 [5]; read-out: EC50 CTG) was 3.23 µM, the EC50 (EV1 [5]; read-out: EC50 CTxG) was 18.7 µM and the “antiviral activity in repeat experiments” value (EV1 [6]) was “confirmed antiviral activity”. The “production of infectious virus particles” value (EV1 [6]) was “lowered production of infectious virus particles”, the EC50 (EV1 [6]) was 9.72 µM and the CC50 (RPE cells) was over 30 µM. For the same molecule, the cytotoxicity (RPE cells) was “without detectable cytotoxicity”.
For `O=C1[C@H](CC[C@H](O)c2ccc(F)cc2)[C@@H](c2ccc(O)cc2)N1c1ccc(F)cc1` [Ezetimibe], the “SI (minimal selectivity index, CC50/EC50)” value (ZIKV FB-GWUH-2016 strain [3]) was over 333, the EC50 (ZIKV FB-GWUH-2016 strain [3]; read-out: EC50 CTxG) was 0.09 µM and the “production of infectious virus particles” value (ZIKV FB-GWUH-2016 strain [4]) was “lowered production of infectious virus particles”. For the same molecule, the “antiviral activity in repeat experiments” value (ZIKV FB-GWUH-2016 strain [4]) was “confirmed antiviral activity”, the “SI (minimal selectivity index, CC50/EC50)” value (HIV-1; HIV-1, TZM-bl cells) was over 2 and the “primary screen hit against HIV-1” value (HIV-1; HIV-1, TZM-bl cells) was “anti-HIV-1 agents”. The “validation of anti-HIV-1 hit” value (HIV-1; HIV-1, TZM-bl cells, validation experiment) was “confirmed”, the EC50 (HIV-1; Human immunodeficiency virus 1, TZM-bl, read-out: EC50 other) was 13.2 µM and the “screen hit against RVFV” value [2] was “identified”. The cytotoxicity (RPE cells) was “without detectable cytotoxicity”, the CC50 (in vitro [1]; CC50 CTG) was over 30 µM and the CC50 (in vitro [1]; CC50 CTxG) was over 30 µM. It also gave a CC50 (in vitro [7]) of over 30 µM.
With `COc1cc2ncnc(Nc3ccc(F)c(Cl)c3)c2cc1OCCCN1CCOCC1` [gefitinib] the “screen hit against RVFV” value [2] was “identified”.
With `CCN(CC)CCCC(C)Nc1ccnc2cc(Cl)ccc12` (stereo not drawn) [Chloroquine] the “SI (minimal selectivity index, CC50/EC50)” value (ZIKV FB-GWUH-2016 strain [3]) was over 4, the EC50 (ZIKV FB-GWUH-2016 strain [3]; read-out: EC50 CTG) was 7.25 µM and the “antiviral activity in repeat experiments” value (ZIKV FB-GWUH-2016 strain [4]) was “confirmed antiviral activity”. For the same molecule, the “SI (minimal selectivity index, CC50/EC50)” value (CHIKV-2SG-NanoLuc [8]; CHIKV, RPE cells) was over 2, the EC50 (CHIKV-2SG-NanoLuc [8]; read-out: EC50 CTG) was 12.8 µM and the EC50 (CHIKV-2SG-NanoLuc [8]; read-out: EC50 CTxG) was 9.15 µM. For the same molecule, the “antiviral activity in repeat experiments” value (CHIKV-2SG-NanoLuc [9]) was “confirmed antiviral activity”, the EC50 (CHIKV-2SG-NanoLuc [9]; Chikungunya virus, RPE, read-out: EC50 other) was 16.8 µM and the CC50 (in vitro [1]; CC50 CTG) was over 30 µM. For the same molecule, the CC50 (in vitro [1]; CC50 CTxG) was over 30 µM.
In the case of `Nc1ccn([C@@H]2O[C@H](CO)[C@@H](O)C2(F)F)c(=O)n1` [Gemcitabine], the “SI (minimal selectivity index, CC50/EC50)” value [10] is reported as over 29, the EC50 ([10]; read-out: EC50 CTG) is reported as 0.25 µM and the EC50 ([10]; read-out: EC50 CTxG) is reported as 1.02 µM. The “antiviral activity in repeat experiments” value [11] was “confirmed antiviral activity”, the EC50 ([11]; Influenza A virus, H1N1|WSN, read-out: EC50 other) was 0.89 µM and the “SI (minimal selectivity index, CC50/EC50)” value (EV1 [5]) was over 4. The EC50 (EV1 [5]; Enterovirus B, RPE, read-out: EC50 CTxG) was 0.08 µM, the “antiviral activity in repeat experiments” value (EV1 [6]) was “confirmed antiviral activity” and the EC50 (EV1 [6]; Enterovirus B) was 6.96 µM. For the same molecule, the “SI (minimal selectivity index, CC50/EC50)” value (ZIKV FB-GWUH-2016 strain [3]) was 23, the EC50 (ZIKV FB-GWUH-2016 strain [3]; read-out: EC50 CTG) was 0.92 µM and the EC50 (ZIKV FB-GWUH-2016 strain [3]; read-out: EC50 CTxG) was 0.07 µM. The “antiviral activity in repeat experiments” value (ZIKV FB-GWUH-2016 strain [4]) was “confirmed antiviral activity”, the “SI (minimal selectivity index, CC50/EC50)” value (HSV-1 [12]; HSV-1, RPE cells) was over 500 and the EC50 (HSV-1 [12]; Human alphaherpesvirus 1, RPE, read-out: EC50 CTG) was 0.05 µM. For the same molecule, the “antiviral activity in repeat experiments” value (HSV-1 [13]) was “confirmed antiviral activity”, the CC50 (RPE cells; human) was 21.8 µM and the CC50 (in vitro [1]; CC50 CTG) was over 30 µM. The CC50 (in vitro [1]; CC50 CTxG) was over 30 µM.
In the case of Bortezamib, the “screen hit against RVFV” value [2] is reported as “identified”, the EC50 ([2]; read-out: EC50 other) is reported as under 0.39 µM and the CC50 (A549 cells) is reported as over 100 µM.
